We go through three compounds from ChEMBL document CHEMBL4033606, “Ulapualides C-E Isolated from a Hawaiian Hexabranchus sanguineus Egg Mass” (J Nat Prod, 2017).

The structures appear in SMILES notation. Activity calls are given as the source filed them. The rule behind the calls is not given here.

Assay [1] has as its target Beta-secretase 1 (Homo sapiens) (UniProt P56817). The experiment in a line: Inhibition of BACE1 (unknown origin) up to 30 uM.
A further assay relates to DU-145. The experiment in a line: Cytotoxicity against human DU145 cells incubated for 72 hrs by CyQuant NF cell proliferation assay. The assay is classed as functional, cell-based. The conditions noted are these: DU-145, 72 h. Summed up: (§1)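 Cells seeded at 4,000 per well and treated 20 h later with serially diluted compounds for 72 h at 37 °C, 5% CO2. Medium containing penicillin 100 U/mL and streptomycin 100 μg/mL. Medium then replaced with CyQuant NF dye-binding solution for 60 min at 37 °C and fluorescence read on a plate reader. Triplicates in two independent trials. IC50 reported. In the second trial, sample concentration was set by colorimetry against a standard curve.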

For the next assay, the system named is MDA-MB-231. The experiment in a line: Cytotoxicity against human MDA-MB-231 cells incubated for 72 hrs by CyQuant NF cell proliferation assay. The format is functional, cell-based. The conditions noted are these: MDA-MB-231, 72 h. The essentials:
as §1

The next assay concerns A549. The experiment in a line: Cytotoxicity against human A549 cells incubated for 72 hrs by CyQuant NF cell proliferation assay. Conditions: A549, 72 h. The assay is classed as functional, cell-based. Summed up:
as §1

Chain of Beta-secretase 1 (Homo sapiens) (P56817 whole entry): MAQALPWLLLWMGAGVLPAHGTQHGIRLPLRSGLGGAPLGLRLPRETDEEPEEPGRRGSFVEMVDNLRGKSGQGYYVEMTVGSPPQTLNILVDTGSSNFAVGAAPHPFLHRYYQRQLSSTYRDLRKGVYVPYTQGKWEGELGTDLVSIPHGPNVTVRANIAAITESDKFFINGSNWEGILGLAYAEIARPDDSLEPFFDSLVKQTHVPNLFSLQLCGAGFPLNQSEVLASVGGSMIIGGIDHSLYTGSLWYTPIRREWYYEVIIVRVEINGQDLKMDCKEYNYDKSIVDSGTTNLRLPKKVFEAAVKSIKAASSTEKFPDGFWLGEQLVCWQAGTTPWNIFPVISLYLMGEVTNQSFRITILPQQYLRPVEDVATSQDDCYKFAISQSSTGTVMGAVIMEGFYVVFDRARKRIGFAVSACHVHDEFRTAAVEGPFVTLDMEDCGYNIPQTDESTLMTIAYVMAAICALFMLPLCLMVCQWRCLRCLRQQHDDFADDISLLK

For the compound `CO[C@H]1C/C=C/c2nc(co2)-c2nc(co2)-c2nc(co2)[C@@H](C)CC(=O)CCC[C@H](O)CC(=O)O[C@@H](C[C@H](OC)[C@@H](C)CCC(=O)[C@H](C)[C@H](OC(C)=O)[C@H](C)/C=C/N(C)C=O)[C@@H]1C`, the inhibition result in assay [1] is “inactive”. The IC50 – broadly, the point on the concentration scale where inhibition reaches its midpoint – in the assay on DU-145 was 250 to 260 nM; with MDA-MB-231, 230 to 250 nM; in the assay on A549, 280 to 290 nM.

As for `COC(CC1OC(=O)CC(O)CCCC(=O)CC(C)c2coc(n2)-c2coc(n2)-c2coc(n2)/C=C/CC(OC)C1C)C(C)CCC(O)C(C)C(OC(C)=O)C(C)/C=C/N(C)C=O` (stereo unspecified), the values for the half-maximal inhibitory concentration (IC50) in the assay with DU-145, with MDA-MB-231 and in the assay on A549 were 760 to 850 nM, 580 to 760 nM and 600 to 680 nM, respectively.

Turning to `COCC(OC)C(=O)OC(CCC(C)C(CC1OC(=O)CC(O)CCCC(=O)CC(C)c2coc(n2)-c2coc(n2)-c2coc(n2)/C=C/CC(OC)C1C)OC)C(C)C(OC(C)=O)C(C)/C=C/N(C)C=O` (stereo unspecified), in assay [1], the inhibition result is “inactive”. The values for the IC50 in the assay on DU-145, in the assay on MDA-MB-231 and in the assay with A549 were 280 to 340 nM, 290 nM and 260 to 330 nM, respectively.
